Assay outcomes from PubChem.
HCV NS3 hel inh = inhibitors of HCV NS3 helicase, primary screen, biochemical, Cy5 molecular beacon fluorescence; actives 0.56% (n = 290,000); inhibition, % at 10.9 µM; NS3 helicase DNA unwinding; Hepatitis C virus NS3 helicase;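 active means inhibition above the mean of all tested compounds plus 3 SD, set per campaign, cut at about 35% in these data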;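 further: 0% = DMSO wells and 100% = thioflavine S control wells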
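Material: hepatitis C virus NS3 helicase domain fragment enzyme; measured by: Cy5 fluorescence, 0 and 60 min reads; control set: DMSO and thioflavine S; incubation: 60 min unwinding reaction at 25 °C after ATP addition; read-out basis: % inhibition from 60/0 min fluorescence ratio, DMSO 0%, thioflavine S 100%; repeats: singlicate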
HCV core dimer = inhibitors of HCV core protein dimerization, primary screen, biochemical, TR-FRET, high-throughput; inhibition, % at 5 µM; actives 0.33% (n = 300,000); TR-FRET GST/Flag-core106 dimerization, 1536-well;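 active means inhibition above the mean of all tested compounds plus 3 SD, set per screening campaign, cut at about 45% in these data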
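Assay system: tagged HCV core106 pair (GST and Flag); medium: KF-containing HEPES buffer, pH 7.45, DTT, CHAPS, BSA; also added: Eu donor and XL665 acceptor anti-tag antibodies; dosing: 5 µM single dose; timing: compound-protein-antibody incubation 4 h at 22.5 °C; signal: TR-FRET 671 and 617 nm emission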
ALR inh = inhibitors of human ALR sulfhydryl oxidase, primary screen, biochemical, H2O2 detection, HRP-luminol luminescence, single point | purified ALR, DTT oxidation | inhibition, % (test concentration not listed) | actives 3.8% (n = 290,000);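 active means mean replicate inhibition above about 79%, with every replicate also reaching it, limit read from the data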
Target sequence (P55789 whole entry, looked up): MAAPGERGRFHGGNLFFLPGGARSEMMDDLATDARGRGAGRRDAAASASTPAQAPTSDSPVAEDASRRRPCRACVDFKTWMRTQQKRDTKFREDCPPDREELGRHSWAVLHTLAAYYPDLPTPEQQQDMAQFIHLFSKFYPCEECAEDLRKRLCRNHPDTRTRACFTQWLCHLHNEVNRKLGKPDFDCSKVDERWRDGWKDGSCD
ZTA counter = ZTA (EBV) inhibition in EBNA-1 counter-screen; P03206; ZTA-DNA binding, fluorescence polarization; inhibition, % at 11 µM; actives 0.15% (n = 320,000); AID 2234; in the data active means inhibition above about 33%
Target sequence (P03206 whole entry, looked up): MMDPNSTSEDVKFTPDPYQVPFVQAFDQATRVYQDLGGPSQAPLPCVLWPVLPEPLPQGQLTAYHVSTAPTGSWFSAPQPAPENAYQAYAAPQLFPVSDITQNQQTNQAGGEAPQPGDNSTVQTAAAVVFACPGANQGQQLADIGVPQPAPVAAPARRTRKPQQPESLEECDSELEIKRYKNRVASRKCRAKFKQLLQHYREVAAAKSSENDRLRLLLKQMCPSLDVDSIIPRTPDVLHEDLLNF
EBNA-1 inh = EBNA-1 DNA-binding inhibitors, primary screen, biochemical, fluorescence polarization; inhibition, % at 14.8 µM; actives 0.34% (n = 300,000); AID 1950, 2009; in the data active means inhibition above about 28%
PfM18AAP inh-1 = PfM18AAP inhibitors, malaria aminopeptidase, primary screen, biochemical, QFRET, recombinant enzyme; M18 aspartyl aminopeptidase (Plasmodium falciparum 3D7); H-Glu-NHMec fluorogenic cleavage; inhibition, % at 7.35 µM; actives 1.2% (n = 290,000); AID 1822, 2009;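 active means inhibition above the campaign mean inhibition over all tested compounds plus 3 SD, cut at about 28% in these data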;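 further: 0% = plate median of test compound wells and 100% = 2 mM ZnCl2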
PfM18AAP inh-2 = PfM18AAP inhibitors, malaria aminopeptidase, confirmation, biochemical, QFRET, recombinant enzyme, triplicate; shares compounds with PfM18AAP inh-1; actives 28% (n = 2,400); H-Glu-NHMec fluorogenic cleavage; inhibition, % at 7.35 µM; AID 2170, 2009;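 active means mean inhibition over replicate wells above the hit cutoff set for the earlier primary screen, cut at about 29% in these data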;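 further: 0% = median of test compound wells and 100% = 2 mM ZnCl2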
CTSL1 counter = cathepsin L1 inhibitors, retest, confirmation, counter-screen for PFM18AAP inhibitor project, biochemical, QFRET, triplicate; purified cathepsin L1, Z-Leu-Arg-MCA fluorescence; inhibition, % at 5.96 µM; shares compounds with PfM18AAP inh-1; 2,400 tested, under 10 active;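 active means average inhibition across replicates above the hit cutoff set in the earlier primary screen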;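 further: 0% = median of test compound wells and 100% = Z-Phe-Ala-diazomethylketone 1 µM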
Numbers without * were called inactive; ? = inconclusive; nt = not tested or not shown. This is a sample that favours compounds with a hit; in the whole collection about 5.2% have one here.

SMILES	HCV NS3 hel inh	HCV core dimer	ALR inh	ZTA counter	EBNA-1 inh	PfM18AAP inh-1	PfM18AAP inh-2	CTSL1 counter
COc1cccc2sc3ccc(NCCC4CCCN4C)cc3c(=O)c12 (centres undefined)	-26	-18	?	3	-12	33*	-45	-2
CCOC(=O)CSc1nc2ccc(N3CCOCC3)cc2c(=O)n1Cc1ccc2c(c1)OCO2	16	8	-28	5	3	37*	-17	-2
CN(C)CCN(C(=O)C1CCN(S(=O)(=O)c2cccs2)CC1)c1nc2c(F)cccc2s1	nt	-7	nt	-9	3	nt	nt	nt
Cc1ccc(NC(=O)/C(=C\c2cccs2)NC(=O)c2ccccc2)cc1	-3	1	-1	-8	4	1	nt	nt
COc1cccc(OC)c1C(=O)OCC(=O)N(c1ccccc1)C1CCCCC1	nt	nt	-1	-16	nt	nt	nt	nt
O=c1cc(-c2ccc(O)c(O)c2)oc2cc(O)c(C3OC(CO)C(O)C(O)C3O)c(O)c12 (centres undefined)	-3	-17	99*	1	-3	68*	34*	2
COC(=O)c1nn(-c2ccccc2)c(Cl)c1/C=N/OCc1ccc(C)cc1	-1	-2	nt	0	9	-17	nt	nt
COc1cc(N=c2ssnc2Cl)cc(OC)c1OC	19	4	nt	-8	-13	39*	-53	3
Cc1c(C(=O)NCCSCc2ccc(Cl)cc2Cl)cccc1[N+](=O)[O-]	-7	2	-7	3	4	-2	nt	nt
CC(C)(C)c1ccc(OCCC(=O)OCC(=O)Nc2ccc(N3CCOCC3)cc2)cc1	nt	0	nt	8	-10	nt	nt	nt
CCCCOC(=O)Nc1ccc(S(=O)(=O)Nn2cnnc2)cc1	2	-2	0	-10	-10	50*	50*	0
Cc1ccc(-c2nn[nH]n2)o1	-7	0	-7	-2	9	76*	54*	0
CCN1/C(=C2\C(=O)N(C)C(=S)N2C)C=Cc2cc(C)ccc21	-9	-38	56	-2	-2	34*	-13	5
Cc1cc(C)c2nc(-c3ccccn3)cc(C(=O)Nn3cnnc3)c2c1	2	11	-7	9	1	44*	29*	-4
CCOC(=O)c1sc(NC(=O)CSc2ncn[nH]2)c(C#N)c1C	10	2	1	5	8	40*	9	-6
CCOC(=O)c1c(NC(=O)C2CCCO2)sc(C(=O)OC(C)(C)C)c1C (centres undefined)	5	6	-3	-10	8	35*	7	4
Cc1cc(SCC(=O)c2ccc(O)c(O)c2)n2nc(C)c(-c3ccccc3)c2n1	25	10	96*	13	-1	57*	37*	-5
CCc1nnc(NC(=O)CN2C(=O)/C(=C/c3cc(OC)c(OC)c(OC)c3)SC2=S)s1	19	4	nt	4	5	33*	-17	1
COC(=O)c1[nH]c2c(c1C)C(=O)CC(c1ccccc1)C2 (centres undefined)	-2	-4	-1	-17	-3	5	nt	nt
O=C(C1=C(O)C(=O)N(CC2CCCO2)C1c1ccccc1Cl)c1ccco1 (centres undefined)	10	2	-9	-1	1	5	nt	nt
O=C(N/N=C\c1ccc(O)c([N+](=O)[O-])c1)c1ccccc1-n1cccc1	23	-6	52	15	4	-6	nt	nt
C=CC[C@H](CC(=O)OC(C)(C)C)C(=O)OC[C@@H]1CCCN1C(=O)[C@@H](CC=C)CC(=O)NCCO	nt	nt	-8	nt	nt	nt	nt	nt
COc1cc(/C=N/n2nnnc2N)ccc1OC(C)=O	2	nt	6	nt	nt	-13	nt	nt
COc1cc(/C=C/C(=O)N2CC(C)OC(C)C2)cc(OC)c1OC (centres undefined)	4	-4	1	-9	-6	-1	nt	nt
O=C(NNC(=S)NC(=O)c1ccccc1[N+](=O)[O-])c1ccccc1Cl	4	1	5	0	-4	16	nt	nt
SMILES	HCV NS3 hel inh	HCV core dimer	ALR inh	ZTA counter	EBNA-1 inh	PfM18AAP inh-1	PfM18AAP inh-2	CTSL1 counter
CC(C)=C1SC(N2CCN(c3ccc(Cl)cc3)CC2)=NC1=O	-3	10	4	9	1	1	nt	nt
COc1ccc(NC(=O)C2CCN(C(=O)c3cccs3)CC2)cc1	5	1	-7	5	1	2	nt	nt
CO/N=C(\C(=O)O)c1csc(NN=C(C)C)n1	10	-3	2	16	-17	41*	-16	-4
CC1CC(C)CN(C(=O)/C=C/c2ccc(S(=O)(=O)N3CCOCC3)cc2)C1 (centres undefined)	nt	nt	-14	-5	nt	nt	nt	nt
O=S(=O)(NNc1ccc(F)cc1F)c1cccc(Cl)c1	-4	1	98*	7	5	36*	-234	0
CNC(=O)/C(C#N)=c1\s/c(=C/C(=O)OC)c(=O)n1-c1ccccc1	8	-6	-2	3	0	23	nt	nt
Cc1ccsc1C(=O)NC1CCCN(Cc2ccc(Cl)cc2)C1 (centres undefined)	7	nt	-5	nt	nt	-10	nt	nt
CC1CCN(S(=O)(=O)c2cc(F)ccc2CN2C(=O)c3cccnc3C2=O)CC1	-8	-3	1	3	-7	-3	nt	nt
O=C(/C=C/c1ccc(Cl)cc1Cl)OCC(=O)N1CCCC1	nt	nt	nt	-27	nt	nt	nt	nt
Cc1ccc(Cn2c(C(CO)Nc3nc(-c4ccc(Cl)c([N+](=O)[O-])c4)cs3)nc3ccccc32)cc1 (centres undefined)	nt	3	-14	-19	-8	nt	nt	nt
O=C(CSc1nnc(-c2ccc(F)cc2)c2ccccc12)Nc1cccc(Cl)c1	-13	11	-9	10	6	0	nt	nt
COc1cc(-c2nc3ccc(C)cn3c2Nc2ccc3c(c2)OCCO3)ccc1O	-18	-26	91*	2	-11	41*	41*	-2
N#C/C(=C/c1ccc(O)c(O)c1)C(=O)NCc1ccc(Cl)cc1	5	-7	22	1	-10	38*	5	0
O=C(CSc1nc2ccccc2o1)N/N=C/c1ccc(O)c(O)c1	-3	-5	88*	-2	5	62*	52*	-3
CC(/C=N/N1CCN(c2ccccc2)CC1)=C\c1ccccc1	5	0	-3	-3	1	-1	nt	nt
Cc1cccc(NC(=O)CSc2nc3[nH]ncc3c(=O)[nH]2)c1C	6	-3	-1	3	2	42*	28	-4
